Screening results: PubChem BioAssay, several laboratories
TNF death inh: blocks TNF-alpha induced death of Jurkat FADD-/- cells | 0.068% of 220,000 active | activation (protection from cell death), % at 10 µM | AID 463075 | Jurkat FADD-/- TNF necroptosis rescue, ATP luminescence, 24 h; 0 = TNF only, 100 = no-TNF cells;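 active means activation, meaning protection from cell death, of at least 50% relative to plate controls; inactive means activation below 50%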;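 further: necroptosis triggered by 40 ng/mL TNF-alpha added together with compound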
zVAD death inh: L929 zVAD cell death inhibition; L929 zVAD necroptosis rescue, ATP luminescence, 24 h; with zVAD 60 µM; viability rescue, % at 10 µM; 0.38% of 220,000 active; AID 1377;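 active means activation, scaled between plate controls, above about 75%, limit read from the data; inactive means activation under that limit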
Rad51 HR inh: blocks human Rad51 in homologous recombination | hRad51 DNA strand exchange, fluorescence dequenching | inhibition, % at 10 µM | 0.085% of 200,000 active | AID 1385;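 active means inhibition above 40% at the single screening dose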
Target sequence (Q06609 whole entry, looked up): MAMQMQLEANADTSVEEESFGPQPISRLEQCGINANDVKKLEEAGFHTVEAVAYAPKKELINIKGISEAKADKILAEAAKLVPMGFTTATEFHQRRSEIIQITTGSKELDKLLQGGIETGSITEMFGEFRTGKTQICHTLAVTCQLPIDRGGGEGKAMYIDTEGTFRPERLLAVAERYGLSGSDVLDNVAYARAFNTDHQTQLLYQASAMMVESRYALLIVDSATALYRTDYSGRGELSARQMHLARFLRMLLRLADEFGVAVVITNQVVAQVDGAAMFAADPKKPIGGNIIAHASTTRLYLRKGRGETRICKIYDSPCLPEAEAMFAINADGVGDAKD
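Read-out basis: percent inhibition relative to plate controls and blanks / Assay system: human Rad51 nucleoprotein filaments preassembled on unlabelled ssDNA / Timing: filaments 15 min 37 °C, then compound 30 min / Control set: per-plate controls and blanks / Technique: fluorescence dequenching at 485/520 nm / Compound: 10 µM final, single point / Also added: Fluorescein- and BHQ1-tagged 47-mer duplex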
sdo1 growth: sdo1-depleted yeast growth rescue | S. cerevisiae sdo1-depleted JHY4D growth rescue, OD600 30 h; stronger effect = higher value; pdr5 snq2 efflux-pump mutant strain | AID 817 | 0.21% of 140,000 active | z-score at 10 µM;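 active means z-score above 3 at both the 24 hr and the 30 hr optical density reads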
SDO1 rescue DR: SDO1-depleted yeast growth rescue confirmation | shares compounds with sdo1 growth | S. cerevisiae JHY4D (SDO1-depleted) growth rescue, OD600, 30 h; stronger effect = higher value; efflux-deficient strain, SNQ2 and PDR5 mutated | OD recovery (test concentration not listed) | 44% of 440 active;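 active means yeast growth recovered at 30 hours, either rising with dose fitted slope above 0.001 or with average optical density gain above 0.07, some results past the limit were not filed as active; inactive means growth falling with dose or no effect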
Each line names hits and unclear results; the compound was inactive in the other large screens (follow-up assays come after a bar, where shown); ! = a repeat was not active. Most compounds without a hit are left out; they make up all but 0.64% or so of the library.

CCOC(=O)c1sc(=S)n(-c2ccccc2)c1C	none (no result: sdo1 growth)
COc1ccccc1NC(=O)COC(=O)c1ccccc1OCC(=O)Nc1ccc(SC(F)F)cc1	none | SDO1 rescue DR 0.0728
N#Cc1ccc(-c2ccc(F)cc2)nc1SCC(=O)Nc1sc2c(c1C#N)CCC2	none | SDO1 rescue DR inactive
O=C(CCSCCC(=O)NCCN1CCOCC1)NCCN1CCOCC1	none
CCc1ccccc1NC(=O)CC(O)(C(=O)OC)C(F)(F)F (stereo not drawn)	sdo1 growth 3.08 | SDO1 rescue DR inactive
COc1ccc(NC(=O)CN2CCCCC2)cc1	none
CCC(Sc1nc(C)cc(C)n1)C(=O)NC1=NN=C(c2ccc(C)cc2)CS1 (stereo not drawn)	none
COc1ccc(CCNC(=O)CC(NS(=O)(=O)c2ccc(NC(C)=O)cc2)C(C)C)cc1OC (stereo not drawn)	none | SDO1 rescue DR inactive
Cc1cc(NC(=O)c2cc(C(C)C)on2)no1	none
O=C(N1CCN(c2ccccc2)CC1)C(F)(F)C(F)(F)F	sdo1 growth 3.42 | SDO1 rescue DR inactive
C/C(=N/O)c1ccc2c(c1)OCCOCCOc1cc(/C(C)=N/O)ccc1OCCOCCO2	none (no result: zVAD death inh, Rad51 HR inh)
O=C(CCSCCc1ccncc1)NCCCN1CCOCC1	none | SDO1 rescue DR 0.102
O=C(Cc1ccccc1)NCC(=O)OCC(=O)c1ccc(OC(=O)c2ccccc2)cc1	none
CC(C)NC(=O)C1CCCN(S(C)(=O)=O)C1 (stereo not drawn)	none | SDO1 rescue DR inactive
O=C(N1CCN(c2ccccc2)CC1)C(F)(F)C(F)F	none
COc1ccc(OC)c(-c2c3cc(O)c(=O)cc-3oc3cc(O)c(O)cc23)c1	sdo1 growth 5.68 | SDO1 rescue DR inactive
CNCCCNCc1ccc(SC)cc1	none
CCOC(=O)C1(C)/C(=N/Nc2ccccc2Cl)C(=O)C(=O)N1c1ccccc1 (stereo not drawn)	none
Cc1cc(O)c(-c2cc(C(=O)Nc3ccc(S(=O)(=O)N4CCOCC4)cc3)[nH]n2)cc1C	none | SDO1 rescue DR 0.0911
O=C(CSc1nnc(-c2ccco2)n1Cc1ccco1)NCc1cccs1	sdo1 growth 6.45 | SDO1 rescue DR 0.071
O=C(NCCN=C1NS(=O)(=O)c2ccccc21)c1ccco1	sdo1 growth 3.76 | SDO1 rescue DR 0.0847
O=C(NCc1ccc2c(c1)OCO2)c1cc(-c2ccc(Cl)cc2Cl)on1	none | SDO1 rescue DR inactive
O=C(C1CCCCC1)N(Cc1ccccc1)c1ccccn1	sdo1 growth 10.6 (no result: Rad51 HR inh) | SDO1 rescue DR 0.0783
Cc1cc(Cl)c(OCCCNCc2ccccc2)c(Br)c1	sdo1 growth 4.22 | SDO1 rescue DR inactive
O=C(NCc1ccccn1)c1cn(CCc2ccccc2)nn1	none
O=C(CN1CCN(c2cccc(Cl)c2)CC1)Nc1ccc([N+](=O)[O-])cc1C(=O)Nc1ccccc1F	sdo1 growth 13.7 (no result: Rad51 HR inh) | SDO1 rescue DR inactive
O=C(c1cccc(OC(F)F)c1)N1CCN(c2ncccn2)CC1	none
O=C(CN1C(=O)c2ccccc2C1=O)NCC1CCCO1 (stereo not drawn)	none
CC(C)NC(=O)COC(=O)c1cc(F)c(F)cc1Cl	sdo1 growth 5.57 | SDO1 rescue DR 0.0845
O=C(Nc1nc2ccccc2s1)c1ccc(OCC2CCCO2)cc1 (stereo not drawn)	none
COc1cccc(NC(=O)CSc2nc3c(c(=O)n2C)SC(C)C3)c1 (stereo not drawn)	none
COc1ccc(OCC(=O)Nc2nonc2NC(=O)COc2ccc(OC)cc2)cc1	none (no result: sdo1 growth)
COC(=O)[C@H](C)NC(=O)COc1ccccc1	sdo1 growth 3.82 | SDO1 rescue DR inactive
OC(CN1c2ccccc2Sc2ccccc21)Cn1nnc2ccccc21 (stereo not drawn)	none
Cc1cc(C)c(-c2c(O)c3c(n(C)c2=O)CC(C)(C)CC3=O)c(C)c1	sdo1 growth 10.2 | SDO1 rescue DR 0.0802
COc1cc(-c2nc3ccccc3c(=O)n2N)cc(OC)c1OC	none
O=C(O)CCNC(=O)CCCn1nnc2ccccc2c1=O	none (no result: sdo1 growth)
O=S(=O)(c1ccc(Cl)c(NC(=S)Nc2cccc(O)c2)c1)N1CCOCC1	sdo1 growth 15.1 | SDO1 rescue DR inactive
COc1ccc(CNS(=O)(=O)c2cccc(S(=O)(=O)N3CCOCC3)c2)cc1	none
CCCCN(C)C(=O)c1cc2cc3ccc(OC)cc3nc2s1	sdo1 growth 15.7 | SDO1 rescue DR 0.0758
CCOc1ccc(C(=O)NC(=S)Nc2ccccc2OC)cc1[N+](=O)[O-]	none | SDO1 rescue DR 0.0771
Cc1cnc(C(=O)OCC(=O)N2c3ccccc3NC(=O)C2(C)C)cn1	none
COCCCN1C(=O)C(O)=C(C(=O)c2ccco2)C1c1ccccc1 (stereo not drawn)	none | SDO1 rescue DR 0.0973
CC1=C(C)CC(C(=O)NCc2ccc3c(c2)OCO3)C(C(=O)O)C1 (stereo not drawn)	none | SDO1 rescue DR 0.0747
O=S(=O)(c1ccc2c(c1)OCCO2)N1CCC(c2nc3ccc(Cl)cc3[nH]2)CC1	sdo1 growth 9.08 | SDO1 rescue DR inactive
CCOC(=O)c1nonc1NC(C)=O	none
COc1cc(/C=N/Nc2nc(C)nc3c2cnn3-c2ccccc2)ccc1O	none (no result: sdo1 growth)
Cc1cc(NC(=O)Nc2ccc(Cl)c(Cl)c2)n(-c2ccccc2)n1	none (no result: sdo1 growth)
COC(=O)c1cccc(NC(=O)c2ccc3c(c2)C(=O)N(CC2CCCO2)C3=O)c1 (stereo not drawn)	none | SDO1 rescue DR inactive
CCN(CC)CCCNC(=O)c1sc2nc(-c3ccc(F)cc3)cn2c1C	sdo1 growth 3.58 | SDO1 rescue DR 0.0832
COc1ccc(C(CNC(=O)c2cc(C)oc2C)N2CCOCC2)cc1 (stereo not drawn)	none | SDO1 rescue DR 0.0818
Cc1c(C(=O)NCc2ccccn2)sc2nc(-c3ccc(F)cc3)cn12	none
CN(Cc1ccccc1)C(=S)Nc1ccc(OC(F)F)cc1	sdo1 growth 9.06 | SDO1 rescue DR inactive
CCOC(=O)c1cnc2ccc(C)cc2c1Sc1ccc(F)cc1	sdo1 growth 13.2 (no result: Rad51 HR inh) | SDO1 rescue DR 0.0975
Cc1cc(C)nc(SCC(=O)NC2=NN=C(c3ccc(Br)cc3)CS2)n1	none | SDO1 rescue DR 0.0826
COc1cc(NC(=O)CSc2nccc(C)n2)c(C(=O)O)cc1OC	none
COC(=O)CSc1nnc(-c2ccco2)n1Cc1ccco1	none
COCCn1c(SCC#N)nnc1-c1ccc(OC)cc1	sdo1 growth 9.04 | SDO1 rescue DR inactive
COCCNCCCCOc1c(Cl)cc(C)cc1Br	none
COC(=O)c1cc(C#N)c(NCc2ccccc2)nc1C	sdo1 growth 13.9 | SDO1 rescue DR 0.0872
O=C(NCc1ccccc1Cl)c1ccccc1CCc1ccccc1	sdo1 growth 7.09 | SDO1 rescue DR 0.0821
